≈ marks a conversion by molar mass, not a printed value.

One series deals with B. subtilis 3610. The series can be described thus: Broth microdilution antimicrobial testing. The note with it: for MIC: Bacillus subtilis, 3610, 20 h, read-out: MIC values B. subtilis 3610; for MIC values B. subtilis 3610: n = 2. The format is cell-based, Bacillus subtilis. The essentials: (§1)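 Serial dilutions in Mueller-Hinton Broth 2, inoculated at 5 × 10^5 cfu/mL; wells ≤5% DMSO. Growth, sterility, DMSO and known-antibiotic controls included; inoculum count checked by plating on MHB 2 agar. Incubated 20 h at 37 °C. MIC taken as lowest concentration with no growth visible to unaided eye.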

For another series, the system named is E. coli DC2. The series can be described thus: Broth microdilution antimicrobial testing. The format is cell-based, Escherichia coli. The note with it: for MIC: Escherichia coli, DC2, 20 h, read-out: MIC values E. coli DC2. The essentials: as §1
Series [1] addresses T1, HK853 (Thermotoga maritima, UniProt Q9WZV7).
T1 sequence (Q9WZV7 232-489): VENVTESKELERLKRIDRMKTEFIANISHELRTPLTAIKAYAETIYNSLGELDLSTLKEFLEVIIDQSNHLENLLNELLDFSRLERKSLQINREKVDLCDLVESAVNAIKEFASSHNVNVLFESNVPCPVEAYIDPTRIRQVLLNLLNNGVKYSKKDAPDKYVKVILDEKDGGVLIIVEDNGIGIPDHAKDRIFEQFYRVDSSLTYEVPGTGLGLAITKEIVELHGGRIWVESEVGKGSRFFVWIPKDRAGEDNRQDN
The series can be described thus: High-throughput primary FP screen for displacement of ADP-BODIPY. The note with it: 20 μM compound. The format is binding.

A further series has as its system PhoQ. To be noted: cited from earlier work.
Series [2] deals with T1, HK853. The series can be described thus: Inhibition of HK853 autophosphorylation activity. In kind it is biochemical.
The target of the next series is T2, VicK (Streptococcus pneumoniae, UniProt Q8DPL8).
T2 sequence (Q8DPL8 36-449 limits assumed): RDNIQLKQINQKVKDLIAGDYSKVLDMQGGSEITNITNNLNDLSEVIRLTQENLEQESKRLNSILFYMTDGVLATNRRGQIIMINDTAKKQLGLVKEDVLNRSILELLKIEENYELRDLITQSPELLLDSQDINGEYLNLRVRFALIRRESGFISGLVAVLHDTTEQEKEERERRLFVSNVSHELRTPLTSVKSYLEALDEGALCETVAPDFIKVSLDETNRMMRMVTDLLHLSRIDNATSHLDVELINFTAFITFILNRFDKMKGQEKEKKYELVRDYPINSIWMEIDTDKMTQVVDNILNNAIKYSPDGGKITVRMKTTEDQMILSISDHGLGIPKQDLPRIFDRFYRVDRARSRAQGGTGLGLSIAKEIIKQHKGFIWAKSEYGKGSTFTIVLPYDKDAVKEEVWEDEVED
The series can be described thus: Inhibition of VicK activity. The format is biochemical. The essentials:
(§2)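 Enzyme (VicK 2 μM; for CheA, 2 μM CheA plus 6 μM CheW) preincubated with test compound 30 min RT, then radioactive ATP mix added. Final: 3 μM ATP [γ-33P] (20 Ci mmol–1), 5% DMSO, 0.1% Triton X-100 in reaction buffer, pH 7.8. Reacted 30 min RT, quenched in SDS loading buffer, run on SDS-PAGE. Radioactive band density normalised to no-inhibitor control; IC50 from four-parameter logistic fit.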

A further series has as its target T3, CheA (Escherichia coli, UniProt P07363).
T3 sequence (P07363 1-654): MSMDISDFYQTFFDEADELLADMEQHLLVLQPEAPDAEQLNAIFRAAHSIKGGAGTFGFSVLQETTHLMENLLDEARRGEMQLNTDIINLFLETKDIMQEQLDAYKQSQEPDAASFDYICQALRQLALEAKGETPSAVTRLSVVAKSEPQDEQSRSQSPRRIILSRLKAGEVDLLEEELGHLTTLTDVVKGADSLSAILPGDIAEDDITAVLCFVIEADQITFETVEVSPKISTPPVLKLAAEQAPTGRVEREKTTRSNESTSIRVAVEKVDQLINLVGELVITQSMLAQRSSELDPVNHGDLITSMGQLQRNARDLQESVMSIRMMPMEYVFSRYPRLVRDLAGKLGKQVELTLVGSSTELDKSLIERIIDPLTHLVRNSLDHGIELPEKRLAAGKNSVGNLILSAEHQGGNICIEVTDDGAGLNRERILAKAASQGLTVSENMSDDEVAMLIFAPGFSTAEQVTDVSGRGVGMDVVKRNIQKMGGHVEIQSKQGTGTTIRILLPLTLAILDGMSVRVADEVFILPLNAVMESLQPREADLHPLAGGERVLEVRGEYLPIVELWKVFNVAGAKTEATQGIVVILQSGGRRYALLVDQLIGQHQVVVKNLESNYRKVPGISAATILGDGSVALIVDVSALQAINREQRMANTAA
The series can be described thus: Inhibition of CheA activity. In kind it is biochemical. The essentials:
as §2

The target of series [3] is T1, HK853. The series can be described thus: Control FP competition. The format is binding. The essentials: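 Competition format: 25 μM HK853 plus 10 nM ADP-BODIPY probe with 0–1000 μM competing nucleotide and 5% (v/v) DMSO, in 50 mM Tris-HCl pH 7.8, 200 mM KCl, 5 mM MgCl2. Incubation and FP read as for binding, in triplicate. FP plotted against log molar competitor; IC50 from four-parameter logistic fit.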

The test system of another series is four HK proteins. The note with it: cited from earlier work.
The test system of another series is Vero 76 cells. The series can be described thus: Cytotoxicity testing. The format is cell-based, African green monkey. To be noted: DMSO control, n = 2.

As to `O=C(N[C@H](CO)[C@H](O)c1ccc([N+](=O)[O-])cc1)C(Cl)Cl` [chloramphenicol], the MIC in the series with B. subtilis 3610 fell in the range of 2 to 4 µg/mL (≈ 6.19 to 12.4 µM); in the series on E. coli DC2, 0.5 to 1 µg/mL (≈ 1.55 to 3.09 µM). Regarding `COC1=C2C[C@@H](C)C[C@H](OC)[C@H](O)[C@@H](C)/C=C(\C)[C@H](OC(N)=O)[C@@H](OC)/C=C\C=C(/C)C(=O)NC(=CC1=O)C2=O` [geldanamyin], the “displacement of ADP-BODIPY (1) in primary screening (HTS)” value (“displacement of ADP-BODIPY” for short) on HK853 [1] is “failed to displace ADP-BODIPY (1)”. As to `C[C@@H]1C[C@H]2O[C@@H]2/C=C\C=C\C(=O)Cc2c(Cl)c(O)cc(O)c2C(=O)O1` [radicicol], the “displacement of ADP-BODIPY” value on HK853 [1] was “failed to displace ADP-BODIPY (1)”. Besides, in the series with PhoQ, the “difference in selectivity between Hsp90 and PhoQ” value was above 30 fold. In the case of `C=CCNC1=C2C[C@@H](C)C[C@H](OC)[C@H](O)[C@@H](C)/C=C(\C)[C@H](OC(N)=O)[C@@H](OC)/C=C\C=C(/C)C(=O)NC(=CC1=O)C2=O` [17-AAG], the “displacement of ADP-BODIPY” value at HK853 [1] is “failed to displace ADP-BODIPY (1)”. Turning to `O=c1c(-c2ccc(O)cc2)coc2cc(O)cc(O)c12` [Genistein, genistein], on HK853 [2] (Supporting Information Table 1, n=1), the “inhibition of HK853 activity in follow-up assays” value is “slight inhibition”. With `Nc1ncnc2c1ncn2[C@@H]1O[C@H](COP(=O)(O)OP(=O)(O)O)[C@@H](O)[C@H]1O` [ADP (3), adenosine diphosphate], the IC50 on VicK worked out at 4.81 µM; at CheA, 21.5 µM; on HK853 [3], 27.7 ± 0.9 µM; against HK853 [2], 2.57 µM. Further, the “increased potency over AMP (9)” value at HK853 [2] (from Table 1 IC50 values of HK inhibition) is recorded as “more than 300 fold”. For the compound `CN[C@H](CC(C)C)C(=O)N[C@H]1C(=O)N[C@@H](CC(N)=O)C(=O)N[C@H]2C(=O)N[C@H]3C(=O)N[C@H](C(=O)N[C@H](C(=O)O)c4cc(O)cc(O)c4-c4cc3ccc4O)[C@H](O)c3ccc(c(Cl)c3)Oc3cc2cc(c3O[C@@H]2O[C@H](CO)[C@@H](O)[C@H](O)[C@H]2O[C@H]2C[C@](C)(N)[C@H](O)[C@H](C)O2)Oc2ccc(cc2Cl)[C@H]1O` [vancomycin], in the series on B. subtilis 3610, the MIC was found to be 0.5 µg/mL (≈ 0.345 µM). In turn, `Nc1ncnc2c1ncn2[C@@H]1O[C@H](COP(=O)(O)OP(=O)(O)OP(=O)(O)O)[C@@H](O)[C@H]1O` [ATP (2), adenosine triphosphate] displayed an IC50 at HK853 [3] of 23 ± 1.1 µM. On to `N#Cc1c(N)nc2sc(C(=O)Nc3ccc(Br)cc3)c(N)c2c1-c1ccccc1` [TEP, 3,6-diamino-5-cyano-4-phenylthieno[2,3-b]pyridine-2-carboxylic acid (4-bromo-phenyl)-amide], for which, in the series with four HK proteins, the IC50 values result is reported as “low micromolar range”. Turning to `Nc1ncnc2nc[nH]c12` [adenine (10), adenine], the IC50 against HK853 [2] was determined as 463 µM. Take `CC1(C)S[C@@H]2[C@H](NC(=O)[C@H](N)c3ccccc3)C(=O)N2[C@H]1C(=O)O` [ampicillin]: in the series on E. coli DC2, the MIC amounted to 0.25 µg/mL (≈ 0.715 µM). Consider penicillin, for which the “MIC values B. subtilis 3610” value in the series with B. subtilis 3610 (20 h at 37 °C, lowest concentration that inhibited visible growth) is recorded as ≤0.06–0.5 μg mL^–1. On to `Nc1nc2ccc(OC(F)(F)F)cc2s1` [Compound 12, riluzole], for which the results for the IC50 on VicK and at CheA were 618 µM and 1340 µM, respectively. The figures for the MIC with B. subtilis 3610 and in the series on E. coli DC2 were 293 µg/mL (≈ 1250 µM) and 128 µg/mL (≈ 547 µM), respectively. With `O=c1cc(-c2ccc(O)c(O)c2)oc2cc(O)cc(O)c12` [Compound 15, luteolin], the values for the IC50 at VicK and against HK853 [2] were 216 µM and 15.1 µM, respectively. Moreover, the MIC in the series on B. subtilis 3610 is above 128 µg/mL; with E. coli DC2, 8 µg/mL (≈ 27.9 µM). Regarding `C[S+](C)[O-]` [DMSO, dimethyl sulfoxide], in the series with B. subtilis 3610 (DMSO control), the “MIC values B. subtilis 3610” value is reported as 20% (v/v). Further, the “MIC values E. coli DC2” value in the series with E. coli DC2 (DMSO control, n = 2) was 10–20% (v/v). Further, the “CC50 Vero 76 Cells” value with Vero 76 cells is >0.5% (v/v).

Values taken from publication PMC4301073 (ACS Chemical Biology, 2014).
